Experimental data from ChEMBL document CHEMBL1240442, “Design and synthesis of novel tricyclic benzoxazines as potent 5-HT(1A/B/D) receptor antagonists leading to the discovery of 6-{2-[4-(2-methyl-5-quinolinyl)-1-piperazinyl]ethyl}-4H-imidazo[5,1-c][1,4]benzoxazine-3-carboxamide (GSK588045)” (J Med Chem, 2010).

Assays:
Assay type in all cases: ADME, organism-based
[1] = Ratio of drug level in brain to blood in Sprague-Dawley rat at 0.5 mg/kg, iv and 1 mg/kg, po after 1 hr; settings: brain/whole blood, read-out: BBR
[2] = Oral bioavailability in Sprague-Dawley rat at 1 mg/kg; settings: in vivo
Procedure, shortened: (§1)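 Male Sprague-Dawley rats given 0.5 mg free base/kg iv bolus and 1 mg/kg po. Blood compound levels measured by protein precipitation and HPLC-MS/MS.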

[3] = Clearance in Sprague-Dawley rat blood at 0.5 mg/kg, iv and 1 mg/kg, po; settings: whole blood; procedure, shortened: as §1
[4] = Half life in Sprague-Dawley rat at 0.5 mg/kg, iv and 1 mg/kg, po; settings: in vivo; procedure, shortened: as §1
[5] = Volume of distribution at steady state in Sprague-Dawley rat at 0.5 mg/kg, iv and 1 mg/kg, po; settings: in vivo, read-out: Vdss; procedure, shortened: as §1

Structure (SMILES)	Kp at 1 h [1]	bioavailability [2]	clearance [3]	half-life [4]	Vd [5]
Cc1ccc2c(N3CCN(CCc4cccc5c4OCc4nnc(C)n4-5)CC3)cccc2n1	0.5	51%	12 mL/min/kg	1.8 h	1.6 L/kg
Cc1ccc2c(N3CCN(CCc4cccc5c4OCc4c(C(=O)N(C)C)ncn4-5)CC3)cccc2n1	1.8	50%	29 mL/min/kg	2.1 h	3.5 L/kg
Cc1ccc2c(N3CCN(CCc4cccc5c4OCc4c(C#N)ncn4-5)CC3)cccc2n1	1.6	48%	10 mL/min/kg	5.1 h	3.9 L/kg
CNC(=O)c1ncn2c1COc1c(CCN3CCN(c4cccc5nc(C)ccc45)CC3)cccc1-2	2.4	104%	8 mL/min/kg	6.3 h	3.8 L/kg

More lines, now with the values ahead:

Kp at 1 h [1]	bioavailability [2]	clearance [3]	half-life [4]	Vd [5]	Structure (SMILES)
1.7	65%	12 mL/min/kg	7.6 h	5.5 L/kg	Cc1ccc2c(N3CCN(CCc4cccc5c4OCc4c(C(=O)N6CCOCC6)ncn4-5)CC3)cccc2n1
2.7	43%	10 mL/min/kg	8.7 h	7.1 L/kg	CC(=O)c1ncn2c1COc1c(CCN3CCN(c4cccc5nc(C)ccc45)CC3)cccc1-2
3.2	43%	20 mL/min/kg	3.1 h	5 L/kg	Cc1ccc2c(N3CCN(CCc4cccc5c4OCc4c(C(=O)N6CCCC6)ncn4-5)CC3)cccc2n1
1.1	45%	10 mL/min/kg	4.4 h	2.9 L/kg	Cc1ccc2c(N3CCN(CCc4cccc5c4OCc4c(C(N)=O)ncn4-5)CC3)cccc2n1
